Our source for the Activity and MIC values is ChEMBL document CHEMBL1153729, “Structurally diverse limonoids from the fruits of Swietenia mahagoni” (2009).

The test system of one test is Kocuria rhizophila. Description: Antibacterial activity against Micrococcus luteus ATCC 9341 after 18 hrs. Particulars: for Activity: DC2201; for MIC: DC2201, 18 h. It is filed as functional. A digest of the protocol:
(§1)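 Bacterial cells suspended in Mueller-Hinton broth at a final density of […]. Incubated aerobically with compounds in DMSO at 37 °C for 18 h, alongside DMSO-only blank cultures and an ofloxacin positive control. MIC taken as the lowest concentration giving complete inhibition of visible growth.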

Test [1] concerns Staphylococcus epidermidis. Nature of the test: Antibacterial activity against Staphylococcus epidermidis ATCC 12228 after 18 hrs. It is filed as functional, organism-based. The procedure, abridged: as §1
For the next test, the system named is Escherichia coli. Nature of the test: Antibacterial activity against Escherichia coli ATCC 25922 after 18 hrs. It is filed as functional, organism-based. The procedure, abridged:
as §1

A further test has as its system Pseudomonas aeruginosa. Nature of the test: Antibacterial activity against Pseudomonas aeruginosa ATCC 14502 after 18 hrs. It is filed as functional, organism-based. A digest of the protocol:
as §1

The subject of the next test is Trichophyton rubrum. Description: Antifungal activity against Trichophyton rubrum ATCC 10218 after 48 hrs. It is filed as functional, organism-based. A digest of the protocol:
(§2)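 Fungi grown in Sabouraud dextrose broth with compounds for 48 h at 37 °C. Blank cultures received a limited amount of DMSO. Amphotericin B, dissolved in DMSO, served as the positive control.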

Another test relates to Shigella flexneri. Description: Antibacterial activity against Shigella flexneri ATCC 12022 after 18 hrs. It is filed as functional, organism-based. A digest of the protocol: as §1
Another test relates to Staphylococcus aureus. Description: Antibacterial activity against Staphylococcus aureus ATCC 25923 after 18 hrs. It is filed as functional, organism-based. A digest of the protocol:
as §1

The test system of a further test is Nannizzia gypsea. Description: Antifungal activity against Microsporum gypseum ATCC 14683 after 48 hrs. It is filed as functional, organism-based. The procedure, abridged:
as §2

The next test relates to Saccharomyces. Description: Antifungal activity against Saccharomyces sake ATCC 26421 after 48 hrs. It is filed as functional, organism-based. The procedure, abridged:
as §2

The subject of another test is Candida albicans. Nature of the test: Antifungal activity against Candida albicans ATCC 1600 after 48 hrs. It is filed as functional, organism-based. The procedure, abridged: as §2
In a further test the test system is Bacillus subtilis. Description: Antibacterial activity against Bacillus subtilis ATCC 6633 after 18 hrs. It is filed as functional, organism-based. The procedure, abridged:
as §1

Structures are written as SMILES. Values after ≈ are worked out from the molar mass of the structure shown. Active and inactive are the calls of the source. The rule behind the calls is not given here.

As for `C=C1C2=CC(=O)O[C@@H](c3ccoc3)[C@]2(C)CC[C@@H]1[C@@]1(C)[C@@H](O)CC(=O)C(C)(C)[C@@H]1CC(=O)OC`, the result (with Kocuria rhizophila; in [1]; in the test on Escherichia coli; in the test with Pseudomonas aeruginosa; in the test on Trichophyton rubrum; in the test on Shigella flexneri) was inactive. The result with Staphylococcus aureus, in the test on Nannizzia gypsea, in the test on Saccharomyces, in the test with Candida albicans and in the test with Bacillus subtilis was inactive.
By MIC is commonly meant the least concentration at which growth counts as inhibited. In the test on Kocuria rhizophila, `CC1COc2c(N3CCN(C)CC3)c(F)cc3c(=O)c(C(=O)O)cn1c23` (centres undefined) [OFLOXACIN] returned a minimum inhibitory concentration (MIC) of 1.56 mg/L (≈ 4.32 µM).
On to `CC(=O)O[C@H]1C[C@@H](OC(C)=O)C(C)(C)[C@@H]2C[C@@H](OC(C)=O)[C@]3(C)[C@H](CC[C@@]4(C)[C@H](c5ccoc5)OC(=O)[C@H]5O[C@@]534)[C@@]12C`, for which the outcome (in the test on Kocuria rhizophila; in test [1]; in the test with Escherichia coli; in the test with Pseudomonas aeruginosa; in the test with Trichophyton rubrum; in the test with Shigella flexneri) was inactive. The result in the test on Staphylococcus aureus, in the test on Nannizzia gypsea, in the test on Saccharomyces, in the test with Candida albicans and in the test on Bacillus subtilis was inactive.
In the test with Kocuria rhizophila, `COC(=O)C[C@H]1C(C)(C)[C@H](OC(=O)C(C)C)[C@]2(O)CC3=C4CC(=O)O[C@@H](c5ccoc5)[C@]4(C)CC[C@@H]3[C@@]1(C)C2=O` registered an MIC of 50 mg/L (≈ 89.8 µM). For the same compound, the outcome (in test [1]; in the test with Escherichia coli; with Pseudomonas aeruginosa; with Trichophyton rubrum; in the test on Shigella flexneri; with Staphylococcus aureus) was inactive. Moreover, the result with Nannizzia gypsea, in the test with Saccharomyces, with Candida albicans and in the test on Bacillus subtilis was inactive.
In the case of `COC(=O)C[C@H]1C(C)(C)[C@H](OC(=O)c2ccccc2)[C@]2(O)CC3=C4CC(=O)O[C@@H](c5ccoc5)[C@]4(C)CC[C@@H]3[C@@]1(C)C2=O`, the result (in the test on Kocuria rhizophila; in test [1]; in the test on Escherichia coli; in the test on Pseudomonas aeruginosa; in the test on Trichophyton rubrum; with Shigella flexneri) was inactive. Moreover, the result in the test with Staphylococcus aureus, in the test on Nannizzia gypsea, in the test with Saccharomyces, with Candida albicans and in the test with Bacillus subtilis was inactive.
Consider `C/C=C(\C)C(=O)O[C@H]1C(C)(C)[C@H](CC(=O)OC)[C@]2(C)C(=O)[C@@]1(O)C=C1C3=CC(=O)O[C@@H](c4ccoc4)[C@]3(C)CC[C@@H]12`, for which the result (in the test on Kocuria rhizophila; in [1]; in the test on Escherichia coli; in the test on Pseudomonas aeruginosa; in the test on Trichophyton rubrum; in the test with Shigella flexneri) was inactive. In addition, the outcome in the test with Staphylococcus aureus, with Nannizzia gypsea, with Saccharomyces, in the test on Candida albicans and in the test with Bacillus subtilis was inactive.
`COC(=O)C[C@H]1C(C)(C)C(=O)[C@@H]2C[C@]3(O)C4=CC(=O)O[C@@H](c5ccoc5)[C@]4(C)CC[C@@H]3[C@@]1(C)C2=O`: the outcome (in the test with Kocuria rhizophila; in test [1]; in the test on Escherichia coli; in the test on Pseudomonas aeruginosa; in the test on Trichophyton rubrum; in the test on Shigella flexneri) was inactive. The outcome in the test with Staphylococcus aureus, in the test on Nannizzia gypsea, in the test with Saccharomyces, in the test on Candida albicans and with Bacillus subtilis was inactive.
For `C=C1[C@@H]2CC[C@@]3(C)[C@H](c4ccoc4)OC(=O)C[C@]13O[C@H]1CC(=O)C(C)(C)[C@H](CC(=O)OC)[C@]12C`, the outcome (in the test with Kocuria rhizophila; in [1]; in the test with Escherichia coli; in the test with Pseudomonas aeruginosa; in the test on Trichophyton rubrum; with Shigella flexneri) was inactive. For the same compound, the outcome in the test with Staphylococcus aureus, with Nannizzia gypsea, in the test with Saccharomyces, in the test on Candida albicans and in the test with Bacillus subtilis was inactive.
Take `COC(=O)C[C@H]1C(C)(C)[C@H](OC(C)=O)[C@@H]2C=C3[C@H]([C@H](OC(C)=O)C[C@]4(C)[C@H]3CC(=O)O[C@H]4c3ccoc3)[C@@]1(C)C2=O`: the outcome (in the test with Kocuria rhizophila; in test [1]; in the test on Escherichia coli; in the test with Pseudomonas aeruginosa; with Trichophyton rubrum; in the test on Shigella flexneri) was inactive. For the same compound, the result in the test on Staphylococcus aureus, with Nannizzia gypsea, with Saccharomyces, in the test on Candida albicans and in the test on Bacillus subtilis was inactive.
For `C/C=C(\C)C(=O)O[C@H]1C(C)(C)[C@H](CC(=O)OC)[C@]2(C)C(=O)[C@@]1(O)CC1=C3[C@@H](O)C(=O)O[C@@H](c4ccoc4)[C@]3(C)CC[C@@H]12`, the outcome (in the test on Kocuria rhizophila; in test [1]; in the test with Escherichia coli; in the test on Pseudomonas aeruginosa; in the test with Trichophyton rubrum; with Shigella flexneri) was inactive. For the same compound, the result with Staphylococcus aureus, in the test with Nannizzia gypsea, in the test with Saccharomyces, with Candida albicans and with Bacillus subtilis was inactive.
For `COC(=O)C[C@H]1C(C)(C)C(=O)[C@@H]2CC3=C4CC(=O)O[C@@H](c5ccoc5)[C@]4(C)CC[C@@H]3[C@@]1(C)C2=O`, the outcome (with Kocuria rhizophila; in [1]; in the test with Escherichia coli; with Pseudomonas aeruginosa; with Trichophyton rubrum; in the test on Shigella flexneri) was inactive. Also, the outcome with Staphylococcus aureus, in the test with Nannizzia gypsea, in the test with Saccharomyces, in the test on Candida albicans and with Bacillus subtilis was inactive.
For `COC(=O)C[C@H]1C(C)(C)[C@@H](OC(C)=O)[C@@H]2CC3=C4CC(=O)O[C@@H](c5ccoc5)[C@]4(C)CC[C@@H]3[C@@]1(C)C2=O`, the result (in the test on Kocuria rhizophila; in test [1]; with Escherichia coli; in the test on Pseudomonas aeruginosa; with Trichophyton rubrum; with Shigella flexneri) was inactive. For the same compound, the outcome in the test on Staphylococcus aureus, with Nannizzia gypsea, with Saccharomyces, with Candida albicans and in the test on Bacillus subtilis was inactive.
In the case of `COC(=O)C[C@H]1C(C)(C)[C@H](OC(C)=O)[C@]2(OC(C)=O)C=C3[C@H]([C@H](OC(C)=O)C[C@]4(C)[C@H]3CC(=O)O[C@H]4c3ccoc3)[C@@]1(C)C2=O`, the result (in the test on Kocuria rhizophila; in test [1]; in the test on Escherichia coli; in the test with Pseudomonas aeruginosa; in the test on Trichophyton rubrum; in the test with Shigella flexneri) was inactive. Besides, the result with Staphylococcus aureus, with Nannizzia gypsea, in the test with Saccharomyces, in the test on Candida albicans and in the test with Bacillus subtilis was inactive.
`COC(=O)C[C@H]1C(C)(C)[C@H](OC(=O)C(C)C)[C@]2(O)C=C3C4=CC(=O)O[C@@H](c5ccoc5)[C@]4(C)CC[C@@H]3[C@@]1(C)C2=O`: the result (in the test on Kocuria rhizophila; in test [1]; with Escherichia coli; in the test with Pseudomonas aeruginosa; with Trichophyton rubrum; with Shigella flexneri) was inactive. The result with Staphylococcus aureus, in the test with Nannizzia gypsea, in the test on Saccharomyces, in the test with Candida albicans and in the test with Bacillus subtilis was inactive.
